Measurements as given in ChEMBL document CHEMBL5236549, “Discovery of 2-Sulfinyl-Diazabicyclooctane Derivatives, Potential Oral β-Lactamase Inhibitors for Infections Caused by Serine β-Lactamase-Producing Enterobacterales” (J Med Chem, 2021).
Values after ≈ are worked out from the molar mass of the structure shown. Active and inactive are the calls of the source. No cut-off for these calls is given here.

Key:
[1] = AUC in rat at 5 mg/kg,po by LC/MS/MS analysis; format: ADME, organism-based; set-up: dose 5 mg/kg, route po; details: in vivo
Procedure, shortened: (§1)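 Plasma of the parent acid measured by LC/MS/MS (methanol precipitation, positive ESI, external standard); oral values follow prodrug dosing (rat fed, dog and monkey fasted). AUC from 0 h to last time point by linear trapezoid; F from oral AUC versus iv AUC of the parent. N = 2 (rat, dog), N = 3 (monkey, mouse).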

[2] = Cmax in mouse at 10 mg/kg,po by LC/MS/MS analysis; format: ADME, organism-based; set-up: dose 10 mg/kg, route po; details: in vivo; procedure, shortened: as §1
[3] = Toxicity in rat at > 2000 mg/kg,po administered for two weeks; format: organism-based; details: in vivo
Procedure, shortened: (§2)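 Two-week rat toxicology study with daily oral dosing of prodrug; NOAEL and lethal dose established.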

[4] = Cmax in dog at 10 mg/kg,po by LC/MS/MS analysis; format: ADME, organism-based, Canis lupus familiaris; set-up: dose 10 mg/kg, route po; details: in vivo; procedure, shortened: as §1
[5] = Oral bioavailability in mouse at 30 mg/kg by LC/MS/MS analysis; format: ADME, organism-based; details: in vivo; procedure, shortened: as §1
Klebsiella pneumoniae [6] = test: Antibacterial activity in ICR mouse infected with Klebsiella pneumoniae SR08667 assessed as reduction in bacterial colony forming units at 10 mg/kg,po administered upto 48 hrs after infection in presence of CTB; format: functional
Procedure, shortened: (§3)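 Urinary tract infection model in 5-week-old female ICR mice, N = 5 per arm. 1.2 × 10⁶ CFU given transurethrally, urethra tied for 4 h. Oral dosing at 4, 8, 28 and 32 h post-infection in 0.5% methylcellulose: ceftibuten 30 mg/kg alone, ceftibuten 10 mg/kg plus prodrug 3, 10 or 30 mg/kg, or both at 30 mg/kg. Kidneys homogenized at 4 or 48 h and plated on modified Drigalski agar. Read-out is change in log CFU/kidney versus untreated controls at treatment start.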

[7] = Oral bioavailability in monkey at 10 mg/kg by LC/MS/MS analysis; format: ADME, organism-based, Macaca mulatta; details: rhesus monkey, in vivo; procedure, shortened: as §1
[8] = AUC in mouse at 10 mg/kg,po by LC/MS/MS analysis; format: ADME, organism-based; set-up: dose 10 mg/kg, route po; details: in vivo; procedure, shortened: as §1
[9] = Tmax in rat at 5 mg/kg,po by LC/MS/MS analysis; format: ADME, organism-based; details: in vivo
[10] = Tmax in dog at 10 mg/kg,po by LC/MS/MS analysis; format: ADME, organism-based, Canis lupus familiaris; details: in vivo
[11] = AUC in monkey at 10 mg/kg,po by LC/MS/MS analysis; format: ADME, organism-based, Macaca mulatta; set-up: dose 10 mg/kg, route po; details: rhesus monkey, in vivo; procedure, shortened: as §1
[12] = Cmax in rat at 5 mg/kg,po by LC/MS/MS analysis; format: ADME, organism-based; set-up: dose 5 mg/kg, route po; details: in vivo; procedure, shortened: as §1
[13] = Tmax in monkey at 10 mg/kg,po by LC/MS/MS analysis; format: ADME, organism-based, Macaca mulatta; details: rhesus monkey, in vivo
[14] = Cmax in mouse at 30 mg/kg,po by LC/MS/MS analysis; format: ADME, organism-based; set-up: dose 30 mg/kg, route po; details: in vivo; procedure, shortened: as §1
[15] = Toxicity in rat at 600 mg/kg,po administered for two weeks; format: organism-based; details: in vivo; procedure, shortened: as §2
[16] = AUC in mouse at 100 mg/kg,po by LC/MS/MS analysis; format: ADME, organism-based; set-up: dose 100 mg/kg, route po; details: in vivo; procedure, shortened: as §1
[17] = Stability of the compound in phosphate buffer at pH 7.0 assessed as parent compound remaining at 40 degreeC measured after 16 hrs; format: physicochemical; details: read-out: Stability
Procedure, shortened: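 Compound held in pH 7.0 phosphate buffer at 40 °C for 16 h; amount remaining reported as %.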

Klebsiella pneumoniae [18] = test: Antibacterial activity in ICR mouse infected with Klebsiella pneumoniae SR08667 assessed as reduction in bacterial colony forming units at 30 mg/kg,po administered upto 48 hrs after infection in presence of CTB; format: functional; procedure, shortened: as §3
[19] = Cmax in monkey at 10 mg/kg,po by LC/MS/MS analysis; format: ADME, organism-based, Macaca mulatta; set-up: dose 10 mg/kg, route po; details: rhesus monkey, in vivo; procedure, shortened: as §1
[20] = Oral bioavailability in rat at 5 mg/kg by LC/MS/MS analysis; format: ADME, organism-based; details: in vivo; procedure, shortened: as §1
[21] = Oral bioavailability in mouse at 10 mg/kg by LC/MS/MS analysis; format: ADME, organism-based; details: in vivo; procedure, shortened: as §1
[22] = Oral bioavailability in dog at 10 mg/kg by LC/MS/MS analysis; format: ADME, organism-based, Canis lupus familiaris; details: in vivo; procedure, shortened: as §1
[23] = Oral bioavailability in mouse at 100 mg/kg by LC/MS/MS analysis; format: ADME, organism-based; details: in vivo; procedure, shortened: as §1
[24] = Cmax in mouse at 100 mg/kg,po by LC/MS/MS analysis; format: ADME, organism-based; set-up: dose 100 mg/kg, route po; details: in vivo; procedure, shortened: as §1
[25] = AUC in dog at 10 mg/kg,po by LC/MS/MS analysis; format: ADME, organism-based, Canis lupus familiaris; set-up: dose 10 mg/kg, route po; details: in vivo; procedure, shortened: as §1
[26] = AUC in mouse at 30 mg/kg,po by LC/MS/MS analysis; format: ADME, organism-based; set-up: dose 30 mg/kg, route po; details: in vivo; procedure, shortened: as §1
Klebsiella pneumoniae [27] = test: Antibacterial activity against Klebsiella pneumoniae SR200487 assessed as inhibition of bacterial growth incubated for 16 to 24 hrs by CLSI based two-fold serial dilution method; format: functional; details: time 16-24 hrs
Procedure, shortened: (§4)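 CLSI broth microdilution in cation-adjusted Mueller Hinton broth, twofold serial dilutions, about 5 × 10⁴ cfu/well from OD625, 35 °C for 16−20 h. MIC is the lowest concentration with no visible growth.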

Klebsiella pneumoniae [28] = test: Antibacterial activity against Klebsiella pneumoniae SR09603 assessed as inhibition of bacterial growth incubated for 16 to 20 hrs by CLSI based two-fold serial dilution method
Enterobacter cloacae [29] = test: Antibacterial activity against Enterobacter cloacae SR100108 assessed as inhibition of bacterial growth incubated for 16 to 20 hrs by CLSI based two-fold serial dilution method
Enterobacter cloacae [30] = test: Antibacterial activity against Enterobacter cloacae SR36276 assessed as inhibition of bacterial growth incubated for 16 to 20 hrs by CLSI based two-fold serial dilution method
Klebsiella pneumoniae [31] = test: Antibacterial activity against Klebsiella pneumoniae SR09635 assessed as inhibition of bacterial growth incubated for 16 to 20 hrs by CLSI based two-fold serial dilution method
Klebsiella pneumoniae [32] = test: Antibacterial activity against Klebsiella pneumoniae SR201325 assessed as inhibition of bacterial growth incubated for 16 to 20 hrs by CLSI based two-fold serial dilution method
Escherichia coli [33] = test: Antibacterial activity against Escherichia coli expressing KPC-2 assessed as inhibition of bacterial growth incubated for 16 to 24 hrs by CLSI based two-fold serial dilution method; format: functional; details: time 16-24 hrs
Procedure, shortened: (§5)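 CLSI broth microdilution with twofold serial dilutions in cation-adjusted Mueller Hinton broth. Inoculum set from OD625 to about 5 × 10⁴ cfu/well final. Plates incubated at 35 °C for 16−20 h. MIC is the lowest concentration with no growth visible to the unaided eye.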

Klebsiella pneumoniae [34] = test: Antibacterial activity against Klebsiella pneumoniae SR100758 assessed as inhibition of bacterial growth incubated for 16 to 24 hrs by CLSI based two-fold serial dilution method; format: functional; details: time 16-24 hrs; procedure, shortened: as §4
Klebsiella pneumoniae [35] = test: Antibacterial activity in ICR mouse infected with Klebsiella pneumoniae SR08667 assessed as reduction in bacterial colony forming units at 30 mg/kg,po administered upto 48 hrs after infection; format: functional, organism-based; procedure, shortened: as §3
Escherichia coli [36] = test: Antibacterial activity against Escherichia coli expressing CTX-M-15 assessed as inhibition of bacterial growth incubated for 16 to 24 hrs by CLSI based two-fold serial dilution method; format: functional; details: time 16-24 hrs; procedure, shortened: as §5
Escherichia coli [37] = test: Antibacterial activity against Escherichia coli expressing OXA-48 assessed as inhibition of bacterial growth incubated for 16 to 24 hrs by CLSI based two-fold serial dilution method; format: functional; details: time 16-24 hrs; procedure, shortened: as §5
Klebsiella pneumoniae [38] = test: Antibacterial activity against Klebsiella pneumoniae SR200263 assessed as inhibition of bacterial growth incubated for 16 to 24 hrs by CLSI based two-fold serial dilution method; format: functional; details: time 16-24 hrs; procedure, shortened: as §4
Enterobacter cloacae [39] = test: Antibacterial activity against Enterobacter cloacae SR200030 assessed as inhibition of bacterial growth incubated for 16 to 24 hrs by CLSI based two-fold serial dilution method; format: functional; details: time 16-24 hrs; procedure, shortened: as §4
Escherichia coli [40] = test: Antibacterial activity against Escherichia coli expressing CMY-2 assessed as inhibition of bacterial growth incubated for 16 to 24 hrs by CLSI based two-fold serial dilution method; format: functional; details: time 16-24 hrs; procedure, shortened: as §5
Escherichia coli [41] = test: Antibacterial activity against Escherichia coli assessed as inhibition of bacterial growth incubated for 16 to 24 hrs by CLSI based two-fold serial dilution method; format: functional; details: time 16-24 hrs; procedure, shortened: as §5

## C[S@@+]([O-])[C@@H]1CC[C@@H]2CN1C(=O)N2O[C@H](F)C(=O)OC1CCCCC1
[1]
  AUC: 1170 ng·h/mL
[2]
  Cmax: 5600 ng/mL
[3]
  Activity: Non-Toxic
[4]
  Cmax: 15800 ng/mL
[5]
  bioavailability: 122%
Klebsiella pneumoniae [6]
  Activity: >0.5 log10CFU
[7]
  bioavailability: 54.8%
[8]
  AUC: 3900 ng·h/mL
[9]
  Tmax: 0.5 h
[10]
  Tmax: 1 h
[11]
  AUC: 15200 ng·h/mL
[12]
  Cmax: 620 ng/mL
[13]
  Tmax: 1 h
[14]
  Cmax: 21400 ng/mL
[15]
  Activity: Non-Toxic
[16]
  AUC: 50200 ng·h/mL
[17]
  remaining at 16 h: 56%
Klebsiella pneumoniae [18]
  Activity: >1 log10CFU
[19]
  Cmax: 7940 ng/mL
[20]
  bioavailability: 37.8%
[21]
  bioavailability: 80%
[22]
  bioavailability: 106%
[23]
  bioavailability: 102%
[24]
  Cmax: 52000 ng/mL
[25]
  AUC: 41200 ng·h/mL
[26]
  AUC: 18100 ng·h/mL

## Nc1nc(/C(=C/CC(=O)O)C(=O)N[C@@H]2C(=O)N3C(C(=O)O)=CCS[C@H]23)cs1 [CEFTIBUTEN]
Klebsiella pneumoniae [27]
  MIC: > 32 µg/mL
Klebsiella pneumoniae [28]
  MIC: > 32 µg/mL
Enterobacter cloacae [29]
  MIC: > 32 µg/mL
Enterobacter cloacae [30]
  MIC: > 32 µg/mL
Klebsiella pneumoniae [31]
  MIC: > 32 µg/mL
Klebsiella pneumoniae [32]
  MIC: > 32 µg/mL
Escherichia coli [33]
  MIC: 16 µg/mL (≈ 39 µM)
Klebsiella pneumoniae [34]
  MIC: > 32 µg/mL
Klebsiella pneumoniae [35]
  Activity: inactive
Escherichia coli [36]
  MIC: 32 µg/mL (≈ 78 µM)
Escherichia coli [37]
  MIC: > 32 µg/mL
Klebsiella pneumoniae [38]
  MIC: > 32 µg/mL
Enterobacter cloacae [39]
  MIC: > 32 µg/mL
Escherichia coli [40]
  MIC: > 32 µg/mL
Escherichia coli [41]
  MIC: > 32 µg/mL
